Results reported in PMC2857556 (Cytoskeleton (Hoboken, N.J.), 2010).
Read-outs that look alike come from different tables or passages of the source. No end group written: not given here.

Legend:
[1] = biological target: Rabbit skeletal muscle actin, monomeric (G-actin) (rabbit) (UniProt P68135); assay: inhibition of nucleotide exchange on actin
[2] = biological target: Rabbit skeletal muscle actin, monomeric (G-actin) (rabbit) (UniProt P68135); assay: inhibition of nucleotide exchange on actin; remark: listed apart in the source
[3] = test system: G-actin; assay: Interaction of WH2 peptides with G-actin; format: binding
[4] = test system: F-actin; assay: F-actin co-sedimentation; format: binding; details: co-sedimentation assays, data not shown
[5] = test system: actin; assay: Steady state actin critical concentration; format: biochemical; details: for steady state critical concentration for actin assembly (Cc): saturating Srv2 or WH2 peptide, actin alone Cc = 0.21
[6] = Fluorescence-monitored urea denaturation; format: physicochemical
In short: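 Full-length 6xHis-tagged wild type and mutant Srv2 were expressed in E. coli BL21-RP (DE3), purified by IMAC then Superose 6 gel filtration in 20 mM Tris pH 8.0, 50 mM NaCl, 1 mM DTT, and stored at -80°C. Unfolding was followed by fluorescence as a function of urea concentration, with fluorescence normalized.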

[7] = test system: Cof1-bound ADP-actin monomers; assay: Nucleotide exchange on Cof1-bound ADP-actin monomers; format: biochemical, rabbit
In short: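 Rabbit muscle ADP-actin (2 μM) was kept in G-buffer without ATP (10 mM Tris pH 7.5, 0.2 mM CaCl2, 0.2 mM DTT). It was mixed with 20 mM Tris pH 8.0, 50 mM NaCl, alone or containing Cof1 and/or varying full-length Srv2 (yeast profilin from E. coli where used), then added to ε-ATP. The fluorescence rise at 350/410 nm was monitored for at least 600 s.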

[8] = test system: F-actin; assay: Pi release assay of steady state actin filament turnover in the presence of Cof1; format: biochemical, rabbit; details: 8 μM actin, 25°C
In short: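 Cof1 and full-length Srv2 were premixed with 2 mM MgCl2, 0.5 mM ATP, 50 mM KCl, 0.2 mM MESG and 0.1 units PNP. Rabbit muscle actin monomers were added to start polymerization. Once the reaction reached steady state, Pi release was read for 15 min. After path-length correction, steady-state slopes were obtained by linear fit.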

[9] = test system: NBD-labeled G-actin; details: ref Mattila et al., 2004; cited from earlier work

## Srv2/CAP WH2 peptide (a.a. 295-349), wild type (from UniProt P17555 295-349) (domain or fragment)
[1]
  Kd: 1500 nM
[2]
  Kd: 1400 nM

## WH2 peptide: 6xHis-tagged WH2 domain of S. cerevisiae Srv2, a.a. 295-349, purified from E. coli (TPATSSDANKGGIGAVFAELNQGENITKGLKKVDKSQQTHKNPELRQSSTVSSTG; also: 6xHis tag, end not given here)
[3]
  interaction with G-actin (in words): both WH2 peptides interacted with G-actin
[4]
  binding affinity for F-actin (in words): Neither WH2 peptide showed any detectable binding affinity for F-actin
[5]; actin + WH2 versus actin alone
  effect on steady state critical concentration (in words): did not alter the steady state critical concentration for actin assembly
[5]; data not shown
  steady state critical concentration for actin assembly (Cc): 0.26 µM

## 306-349: WH2 domain-containing peptide of Srv2, a.a. 306-349 (GIGAVFAELNQGENITKGLKKVDKSQQTHKNPELRQSSTVSSTG; UniProt P17555 306-349, looked up, fragment)
[3]
  interaction with G-actin (in words): both WH2 peptides interacted with G-actin
[4]
  binding affinity for F-actin (in words): Neither WH2 peptide showed any detectable binding affinity for F-actin

## Srv2-WT: full-length 6xHis-tagged wild type yeast Srv2/CAP protein purified from E. coli
[6]
  folding / stability by urea denaturation (in words): folded correctly
  urea concentration of unfolding: ~ 5 M urea
[7]; 2 μM ADP-G-actin, 5 μM Cof1, 25°C (Fig. 7A)
  Srv2 concentration of peak effect on nucleotide exchange rate: 300 to 400 nM
[8]; 4 μM Cof1, 0-500 nM protein
  effect on actin turnover (Pi release) (in words): increased the rate of turnover in a concentration-dependent manner
[8]; 4 μM Cof1, Srv2 0-500 nM, 360 nm (Fig. 8A)
  rate increase of actin turnover (Pi release), peak: 4 fold
[5]; data not shown
  steady state critical concentration for actin assembly (Cc): 2.4 µM
[5]; versus actin alone, data not shown
  increase of critical concentration versus actin alone: 10 fold

B1: fragment of Srv2/CAP containing the WH2 domain (a.a. 253-373): purified fragment of Srv2/CAP from an earlier study (Mattila et al., 2004) (protein, UniProt P17555 253-373, looked up, fragment)
chain: MAQSTKNTGATSSPSPASATAAPAPPPPPPAPPASVFEISNDTPATSSDANKGGIGAVFAELNQGENITKGLKKVDKSQQTHKNPELRQSSTVSSTGSKSGPPPRPKKPSTLKTKRPPRKE
[9]
  binding affinity for NBD-labeled G-actin (in words): no detectable binding affinity for NBD-labeled G-actin

B2: profilin: Yeast profilin (Pfy1) purified from E. coli (protein, UniProt P07274 1-126, looked up)
Profilin: MSWQAYTDNLIGTGKVDKAVIYSRAGDAVWATSGGLSLQPNEIGEIVQGFDNPAGLQSNGLHIQGQKFMLLRADDRSIYGRHDAEGVVCVRTKQTVIIAHYPPTVQAGEATKIVEQLADYLIGVQY
[7]; 2 μM ADP-G-actin, 5 μM Cof1, 50 μM ε-ATP, 25°C
  effect on nucleotide exchange on Cof1-bound ADP-actin, protein alone (in words): no detectable activity
[7]; 5 μM yeast profilin with 400 nM full-length Srv2-WT, 5 μM Cof1 (Fig. 7F)
  effect of profilin on Srv2-WT promotion of nucleotide exchange (in words): does not enhance Srv2’s effects
